Measured values from publication PMC7931646 (The Journal of Experimental Medicine, 2021).

Tests used:
[1] = Kinetic aqueous solubility, PBS pH 7.4; assay type: physicochemical; conditions: PBS buffer, pH 7.4, aqueous buffer, kinetic from dmso stock
Summary of the method: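 Kinetic solubility in PBS at pH 7.4, read by UV/Vis absorbance and reported in micromolar.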

[2] = Liver microsomal stability, human; assay type: in vitro ADME; conditions: liver microsomes
Summary of the method: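 Test compound at 1 µM was incubated for 30 min with liver microsomes at 1 mg/ml (human, rat or mouse). Result is percent of parent compound remaining.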

CYP450 2C9 = CYP450 2C9 (Homo sapiens, UniProt P11712); assay: CYP450 inhibition, recombinant isoform; assay type: in vitro ADME
[3] = Plasma protein binding, equilibrium dialysis; assay type: in vitro ADME; conditions: human
Summary of the method: (§1)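 Equilibrium dialysis of test compound in human, rat or mouse plasma against buffer across a semipermeable membrane. Compound concentrations in both compartments were measured by LC/MS, and percent bound was derived from them.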

[4] = Plasma protein binding, equilibrium dialysis; assay type: in vitro ADME; conditions: rat
Summary of the method: as §1

[5] = Plasma protein binding, equilibrium dialysis; assay type: in vitro ADME; conditions: mouse
Summary of the method: as §1

hERG channel = hERG channel (Homo sapiens, UniProt Q12809); assay: Patch-Xpress patch-clamp hERG assay in HEK-293 cells; assay type: cell-based
[6] = tested on: S. typhimurium bacterial strains TA98, TA100, TA1535, TA1537; assay: Non-GLP screening; assay type: cell-based, Salmonella typhimurium; conditions: 5–100 µM, with and without Aroclor-induced rat liver S9
Summary of the method: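 Non-GLP mini-Ames screen using S. typhimurium TA98, TA100, TA1535 and TA1537, with and without Aroclor-induced rat liver S9. Test article was applied at 5–100 µM. Read-out was bacterial growth from reversion of the histidine mutation.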

adenosine A3 = adenosine A3 (Homo sapiens, UniProt P0DMS8); assay: CEREP off-target radioligand binding panel; conditions: read-out: inhibition of ligand binding
Summary of the method: (§2)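 CEREP secondary-pharmacology panel of 55 receptors, transporters and ion channels. Test compound at 10 µM was assessed for inhibition of binding of a radiolabelled reference ligand specific to each target. Result is percent inhibition of ligand binding.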

dopamine D1 = dopamine D1 (Homo sapiens, UniProt P21728); assay: CEREP off-target radioligand binding panel; conditions: read-out: inhibition of ligand binding
Summary of the method: as §2

NK3 = NK3 (Homo sapiens, UniProt P29371); assay: CEREP off-target radioligand binding panel; conditions: read-out: inhibition of ligand binding
Summary of the method: as §2

sodium channel (Site 2) = assay: CEREP off-target radioligand binding panel; conditions: 10 µM
Summary of the method: as §2

[7] = Single-dose i.v./po PK in male Sprague-Dawley rats; assay type: in vivo, rat
Summary of the method: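 Sprague-Dawley rats received a single i.v. dose of 1 mg/kg (n = 13) or an oral dose of 5 mg/kg (n = 3). Plasma was sampled at 5 min (i.v. only), 15 and 30 min, 1, 2, 4, 8 and 12 h, and 24 and 48 h (po only). Oral bioavailability came from i.v./po comparison; fabs came from kinetic analysis.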

[8] = Single-dose i.v./po PK in cynomolgus macaques; assay type: in vivo, cynomolgus macaque; conditions: for clearance: male, cynomolgus monkey, plasma, iv, 1 mg/kg
Summary of the method: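 Cynomolgus monkeys received a single i.v. dose of 1 mg/kg. Whole blood was collected at set time points and processed to plasma. Drug levels were measured with a bioanalytical method validated for NHP plasma. Clearance was derived from the plasma concentration–time data.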

[9] = tested on: Aβ42 and Aβ40 levels in plasma and brain; assay: 9-d repeat-dose efficacy in C57BL/6J mice; assay type: in vivo, mouse; conditions: 10 mg/kg/d for 9 d
[10] = tested on: Aβ42, Aβ40, Aβ38 in plasma and brain extracts; assay: Chronic 3-mo efficacy in PSAPP transgenic mice; assay type: in vivo, mouse; conditions: 25 mg/kg/d po
Summary of the method: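 Female PSAPP (APPswe/PSEN1dE9) mice and wild-type C57BL/6J controls, 9–10 per group, housed at 22°C on a 12:12 h light cycle. Treatment began at 90 or 180 d of age: vehicle (80% PEG 400, 20% water, 0.1% Tween 20) or test compound 25 mg/kg/d by oral gavage for 3 mo. Brain Aβ peptides were then measured.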

cerebral amyloidosis = assay: Immunohistochemistry of amyloid deposition; assay type: in vivo, mouse; conditions: 25 mg/kg/d, 3 mo
Summary of the method: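 Female PSAPP mice began treatment at 90 or 180 d of age with vehicle (PEG 400/water/Tween 20) or test compound 25 mg/kg/d by oral gavage for 3 mo. Cerebral amyloid deposition in cortex and hippocampus was assessed by immunohistochemistry with anti-Aβ mAb 3D6, alongside Iba1 staining for microgliosis.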

[11] = tested on: Aβ42, Aβ40, Aβ38 in plasma, brain and CSF; assay: 9-d repeat-dose pharmacodynamics in male Sprague-Dawley rats; assay type: in vivo, rat; conditions: 5 mg/kg po daily 9 d, 4 h post dose
Summary of the method: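 Male Sprague-Dawley rats, n = 14 per dose level, received vehicle (80% PEG 400, 20% water, 0.1% Tween 20) or test compound at 5, 25 or 50 mg/kg orally once daily for 9 d. Sampling was 4 h after the day-9 dose: plasma, brain extracts, and CSF from the cisterna magnum. Aβ38/40/42 were measured by MSD multiplex assay. Results are mean ± SEM, analysed by ANOVA.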

[12] = GLP in vitro micronucleus evaluation; assay type: cell-based; conditions: data not shown
[13] = tested on: Pig-a mutant RBCs and RETs; assay: GLP 28-d in vivo Pig-a gene mutation study in rats; set-up: species or system rat; conditions: 28 d, 6, 20, 60 mg/kg/d (males), 3, 10, 30 mg/kg/d (females)
Summary of the method: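 GLP study in male and female Sprague-Dawley rats, n = 5 per dose per sex. Test compound in 15% Labrasol:85% water was given by oral gavage for 28 d at 0, 6, 20 or 60 mg/kg/d (males) or 0, 3, 10 or 30 mg/kg/d (females). Peripheral blood was then analysed by flow cytometry for % reticulocytes, mutant-phenotype RBC frequency and mutant-phenotype RET frequency.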

[14] = PSAPP mice treated from 3 mo of age (prophylactic)
[15] = PSAPP mice treated from 6 mo of age (disease-modifying)

Chain of hERG channel (Q12809 whole entry): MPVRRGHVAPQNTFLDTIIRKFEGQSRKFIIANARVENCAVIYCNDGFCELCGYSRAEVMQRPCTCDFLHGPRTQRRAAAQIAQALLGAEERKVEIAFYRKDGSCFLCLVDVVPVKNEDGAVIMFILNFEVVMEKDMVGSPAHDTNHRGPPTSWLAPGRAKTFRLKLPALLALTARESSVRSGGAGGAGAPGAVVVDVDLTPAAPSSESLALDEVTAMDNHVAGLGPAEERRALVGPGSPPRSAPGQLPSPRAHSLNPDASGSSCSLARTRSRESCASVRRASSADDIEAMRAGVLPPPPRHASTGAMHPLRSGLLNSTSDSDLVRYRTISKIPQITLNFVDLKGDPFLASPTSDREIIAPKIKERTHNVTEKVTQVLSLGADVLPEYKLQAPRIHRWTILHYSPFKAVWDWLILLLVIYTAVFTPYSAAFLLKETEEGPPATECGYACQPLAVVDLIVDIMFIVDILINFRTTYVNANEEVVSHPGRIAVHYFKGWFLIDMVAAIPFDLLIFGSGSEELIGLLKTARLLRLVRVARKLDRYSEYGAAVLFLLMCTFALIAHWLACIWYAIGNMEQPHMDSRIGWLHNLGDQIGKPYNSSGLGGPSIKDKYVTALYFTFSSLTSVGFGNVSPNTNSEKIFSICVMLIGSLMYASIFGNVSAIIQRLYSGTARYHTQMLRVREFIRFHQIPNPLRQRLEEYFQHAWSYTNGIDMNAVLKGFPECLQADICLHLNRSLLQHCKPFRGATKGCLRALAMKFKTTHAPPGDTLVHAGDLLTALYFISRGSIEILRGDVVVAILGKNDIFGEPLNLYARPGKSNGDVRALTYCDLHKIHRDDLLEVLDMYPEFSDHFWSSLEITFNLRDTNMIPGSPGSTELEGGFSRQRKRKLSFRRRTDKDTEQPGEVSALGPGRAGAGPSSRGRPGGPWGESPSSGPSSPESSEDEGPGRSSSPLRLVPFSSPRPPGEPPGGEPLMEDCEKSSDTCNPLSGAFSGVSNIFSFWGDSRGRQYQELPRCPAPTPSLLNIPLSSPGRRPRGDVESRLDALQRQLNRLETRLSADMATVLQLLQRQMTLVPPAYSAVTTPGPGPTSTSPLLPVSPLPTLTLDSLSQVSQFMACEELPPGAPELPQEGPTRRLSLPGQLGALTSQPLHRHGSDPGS
Chain of dopamine D1 (P21728 whole entry): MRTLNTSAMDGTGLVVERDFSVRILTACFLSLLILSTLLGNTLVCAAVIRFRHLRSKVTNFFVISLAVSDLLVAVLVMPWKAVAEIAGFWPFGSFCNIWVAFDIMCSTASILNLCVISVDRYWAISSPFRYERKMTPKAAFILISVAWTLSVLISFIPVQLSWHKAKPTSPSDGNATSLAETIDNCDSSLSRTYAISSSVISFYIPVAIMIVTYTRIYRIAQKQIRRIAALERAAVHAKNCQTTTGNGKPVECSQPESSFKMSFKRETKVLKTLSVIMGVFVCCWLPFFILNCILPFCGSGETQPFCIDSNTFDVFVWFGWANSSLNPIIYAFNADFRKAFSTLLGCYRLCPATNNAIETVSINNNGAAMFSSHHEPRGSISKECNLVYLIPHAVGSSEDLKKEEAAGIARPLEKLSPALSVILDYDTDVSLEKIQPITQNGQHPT
Chain of NK3 (P29371 whole entry): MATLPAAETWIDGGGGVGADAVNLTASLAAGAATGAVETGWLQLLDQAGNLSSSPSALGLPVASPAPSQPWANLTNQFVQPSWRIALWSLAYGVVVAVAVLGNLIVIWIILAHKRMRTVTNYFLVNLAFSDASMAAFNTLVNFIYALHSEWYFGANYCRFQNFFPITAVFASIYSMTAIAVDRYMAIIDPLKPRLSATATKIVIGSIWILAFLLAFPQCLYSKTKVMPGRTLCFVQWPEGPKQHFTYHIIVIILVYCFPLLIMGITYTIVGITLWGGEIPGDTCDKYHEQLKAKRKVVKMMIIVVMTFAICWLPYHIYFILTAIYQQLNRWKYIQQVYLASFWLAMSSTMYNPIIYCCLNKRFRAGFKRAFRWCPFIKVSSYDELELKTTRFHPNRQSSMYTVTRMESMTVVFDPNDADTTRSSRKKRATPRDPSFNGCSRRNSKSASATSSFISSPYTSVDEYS
Chain of adenosine A3 (P0DMS8 whole entry): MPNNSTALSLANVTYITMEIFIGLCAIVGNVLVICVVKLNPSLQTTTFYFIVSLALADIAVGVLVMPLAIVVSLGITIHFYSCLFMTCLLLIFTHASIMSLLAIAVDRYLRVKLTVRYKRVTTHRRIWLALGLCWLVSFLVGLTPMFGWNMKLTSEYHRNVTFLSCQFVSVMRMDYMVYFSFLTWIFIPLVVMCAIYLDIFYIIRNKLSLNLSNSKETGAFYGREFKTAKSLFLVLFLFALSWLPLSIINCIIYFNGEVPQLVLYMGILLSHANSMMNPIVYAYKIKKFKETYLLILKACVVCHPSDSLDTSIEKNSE
Chain of CYP450 2C9 (P11712 whole entry, canonical isoform): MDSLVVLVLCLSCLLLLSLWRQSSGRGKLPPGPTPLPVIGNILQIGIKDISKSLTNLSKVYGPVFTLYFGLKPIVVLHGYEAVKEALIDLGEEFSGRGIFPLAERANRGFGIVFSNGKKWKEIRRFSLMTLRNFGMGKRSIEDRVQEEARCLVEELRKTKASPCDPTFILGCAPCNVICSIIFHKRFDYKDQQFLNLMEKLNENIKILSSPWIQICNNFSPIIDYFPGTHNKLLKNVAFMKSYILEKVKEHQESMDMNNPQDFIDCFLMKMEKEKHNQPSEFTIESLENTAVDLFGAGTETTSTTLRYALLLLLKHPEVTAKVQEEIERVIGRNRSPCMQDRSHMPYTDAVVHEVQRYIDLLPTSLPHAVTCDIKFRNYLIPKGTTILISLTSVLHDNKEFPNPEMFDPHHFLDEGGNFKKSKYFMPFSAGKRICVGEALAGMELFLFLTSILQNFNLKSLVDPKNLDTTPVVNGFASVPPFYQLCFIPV

For `COc1nc(-c2cc(C)c(N[C@@H](C)c3cc(F)cc(F)c3)nn2)ccc1-n1cnc(C)c1` [Compound 2, (S)-N-(1-(3,5-difluorophenyl)ethyl)-6-(6-methoxy-5-(4-methyl-1H-imidazol-1-yl)pyridin-2-yl)-4-methylpyridazin-3-amine], which solubility kinetic [1] is on record?
Its solubility kinetic is less than 1.3 µM.

What about the remaining at 0.5 h, 1 µM [2] of the same molecule?
The remaining at 0.5 h, 1 µM was 71%.

What about the IC50 (CYP450 2C9) of the same molecule?
The IC50 was 4.4 µM.

What about the “% PPB H” value [3] of the same molecule?
The value was 99.8%.

And the “% PPB R” value [4]?
Its value is 99.9%.

And the “% PPB M” value [5]?
The value was 99.9%.

What about the IC50 (hERG channel) of the same molecule?
The IC50 was 7.3 µM.

And the “safety margin between Aβ42 IC50 and hERG IC20” value (hERG channel)?
The value was greater than 100 fold.

What about the IC20 (hERG channel; human, HEK-293 cells expressing hERG) of the same molecule?
The IC20 was 1.3 µM.

What about the Ames [6] of the same molecule?
The Ames was “Negative”.

What about the inhibition at 10 µM (adenosine A3) of the same molecule?
Its inhibition at 10 µM is greater than 50%.

And the inhibition at 10 µM (dopamine D1)?
The inhibition at 10 µM was greater than 50%.

What about the inhibition at 10 µM (NK3) of the same molecule?
The inhibition at 10 µM was greater than 50%.

What about the “inhibition of ligand binding” value (sodium channel (Site 2)) of the same molecule?
The value was “Greater than 50%”.

What about the “CL as percent of reported hepatic blood flow” value ([7]; hepatic blood flow 75 ml/min/kg) of the same molecule?
The value was less than 10%.

What about the “fraction of dose absorbed from intestinal lumen (fabs)” value ([7]; kinetic analysis) of the same molecule?
The value was roughly 90%.

And the clearance ([7]; male, Sprague-Dawley, rat, plasma, iv, 1 mg/kg, CL)?
Its clearance is 6 mL/min/kg.

And the “CL as percent of reported hepatic blood flow” value ([8]; NHPs, hepatic blood flow 50 ml/min/kg)?
The value was less than 10%.

What about the clearance ([8]; CL, NHPs) of the same molecule?
Its clearance is 5.5 mL/min/kg.

And the clearance ([8]; Cl, NHP)?
Its clearance is 5.52 mL/min/kg.

And the “elimination of detectable Aβ42 in brain” value [9]?
The value was 100%.

And the “reduction in plasma Aβ42 levels” value [9]?
Its value is greater than 90%.

And the “reduction of brain Aβ42, detergent-insoluble (formic acid) extract” value [10, 14]?
Its value is 54%.

And the “reduction of brain Aβ42, detergent-soluble (RIPA buffer) extract” value [10, 14]?
The value was 44%.

What about the “reduction of brain Aβ42, detergent-insoluble (formic acid) extract” value [10, 15] of the same molecule?
The value was 39%.

What about the “reduction of brain Aβ42, detergent-soluble (RIPA buffer) extract” value [10, 15] of the same molecule?
The value was 45%.

What about the “attenuation of cerebral amyloidosis (mAb 3D6), cortex and hippocampus” value (cerebral amyloidosis; 6-mo-old PSAPP mice (prophylactic group), P < 0.01) of the same molecule?
Its value is “greater than twofold”.

What about the “cerebral amyloidosis (mAb 3D6), cortex and hippocampus, vs vehicle” value (cerebral amyloidosis; 9-mo-old PSAPP mice (disease-modifying group), P < 0.03) of the same molecule?
The value was “statistically significant decrease”.

What about the “Brain % Aβ42 ∆ vs vehicle (↓ reduction)” value [11] of the same molecule?
Its value is 54%.

And the “Brain %Aβ40 ∆ vs vehicle (↓ reduction)” value [11]?
The value was 29%.

And the “CSF % Aβ42 ∆ vs vehicle (↓ reduction)” value [11]?
Its value is 41%.

And the “CSF %Aβ40 ∆ vs vehicle (↓ reduction)” value [11]?
Its value is 29%.

And the “Plasma % Aβ40 ∆ vs vehicle (↓ reduction)” value [11]?
Its value is 57%.

What about the “Plasma % Aβ42 ∆ vs vehicle (↓ reduction)” value [11] of the same molecule?
Its value is 78%.

And the “GLP in vitro micronucleus evaluation” value [12]?
Its value is “negative”.

What about the “in vivo mutagenicity (Pig-a mutant RBCs and RETs)” value [13] of the same molecule?
The value was “negative”.
